GASC1 inh: KDM4C (human) demethylase inhibition; GST-KDM4C 2-372, H3K9me3 peptide, LANCE TR-FRET; Q9H3R0; 96,000 compounds, 0.15% hits; inhibition, % at 12.5 µM;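 active means mean replicate inhibition above about 25%, with at least 55% of replicates also reaching it, limit read from the data, passing the limit was not always enough; inconclusive means only one of those two conditions met; inactive means neither condition met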
Target sequence (Q9H3R0 2-372 limits assumed): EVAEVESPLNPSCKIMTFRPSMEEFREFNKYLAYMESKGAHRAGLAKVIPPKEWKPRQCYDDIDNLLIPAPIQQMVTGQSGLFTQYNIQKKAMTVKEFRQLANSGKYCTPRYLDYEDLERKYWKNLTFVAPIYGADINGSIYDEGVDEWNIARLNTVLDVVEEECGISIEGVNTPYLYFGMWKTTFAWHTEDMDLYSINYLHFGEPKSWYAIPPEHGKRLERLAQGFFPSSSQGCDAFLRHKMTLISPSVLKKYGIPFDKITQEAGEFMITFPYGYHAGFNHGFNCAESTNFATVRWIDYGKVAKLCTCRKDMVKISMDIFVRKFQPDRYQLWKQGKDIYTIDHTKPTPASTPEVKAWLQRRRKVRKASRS
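System: N-terminal GST-fused human GASC-1 (KDM4C) fragment, residues 2-372; amount: enzyme final amount 10 nM; incubation: reaction 30 min RT, detection step 1 h RT; medium: HEPES buffer, pH 7.5, plus ascorbate; technique: LANCE TR-FRET, Eu antibody, ULight-streptavidin, EDTA, ex 340 nm, em 618/671 nm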
IDH1 mut inh: blocks human IDH1 R132H reductase activity. O75874. diaphorase/resazurin fluorescence, 60 min. inhibition, % at 10 µM. 70,000 compounds, 0.18% hits. AID 624101; in the data active means inhibition above about 34%; inconclusive means no clear call, values can overlap the other calls; inactive means below about 11%;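 further: 0% = DMSO and 100% = no enzyme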
T cruzi growth-1: T. cruzi proliferation inhibition | T. cruzi beta-gal in NIH3T3, GalScreen luminescence, 90 h | inhibition, % at 8.34 µM | 77,000 compounds, 5.9% hits;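 active means mean inhibition above about 93%, with at least 55% of replicates each passing it, limit read from the data, passing the limit was not always enough; inconclusive means only one of those two conditions holds; inactive means neither condition holds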
T cruzi growth-2: blocks T. cruzi growth in NIH3T3 host cells; shares compounds with T cruzi growth-1; T. cruzi beta-gal in NIH3T3, GalScreen luminescence, 90 h; inhibition, % at 8.35 µM; 5,600 compounds, 72% hits;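 active means mean replicate inhibition above about 95% and at least 55% of replicates individually reaching it, limit read from the data; inconclusive means only one of the two criteria is met; inactive means neither criterion is met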
T cruzi growth-3: blocks T. cruzi growth in NIH3T3 host cells. shares compounds with T cruzi growth-1. T. cruzi beta-gal in NIH3T3, GalScreen luminescence, 90 h. inhibition, % at 2.09 µM. 5,600 compounds, 21% hits. AID 651740;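 active means mean inhibition above about 95%, with at least 55% of replicates also reaching it, limit read from the data; inconclusive means meets just one of the two conditions; inactive means meets neither condition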;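 further: plate controls were neutral control median for no effect and positive control median for full effect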
3T3 cytotox: NIH/3T3 (mouse) viability loss; shares compounds with T cruzi growth-1; NIH/3T3 viability, CellTiter-Glo ATP luminescence, 90 h; cytotoxicity (signal decrease), % at 8.35 µM; 5,600 compounds, 14% hits; AID 651742;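 active means mean signal decrease across replicates above about 35% based on untreated-well scatter, with enough replicates individually passing, limit read from the data; inconclusive means no rule stated though some were filed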;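 further: 0% = median of neutral control wells and 100% = median of positive control wells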
3T3 cytotox 2: kills mouse NIH/3T3 fibroblasts; shares compounds with T cruzi growth-1; NIH/3T3 viability, CellTiter-Glo ATP luminescence, 90 h; inhibition, % at 24.9 µM; 5,600 compounds, 56% hits; AID 651744;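 active means mean loss of cell viability signal at or above a set limit, and enough replicates individually reaching it; inconclusive means meets only the mean limit or only the replicate share; inactive means meets neither condition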;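 further: 0% = median of neutral control wells and 100% = median of positive control wells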
* hit, by the source's call; ? = inconclusive; nt = not tested or not shown. The entries come from a sample that favours hits as a whole.

SMILES	GASC1 inh	IDH1 mut inh	T cruzi growth-1	T cruzi growth-2	T cruzi growth-3	3T3 cytotox	3T3 cytotox 2
CCN(CC(=O)Nc1ccc(Br)cc1F)S(=O)(=O)c1ccc(Cl)cc1	nt	0	nt	nt	nt	nt	nt
COc1cccc(-c2ccc3c(c2)O[C@H](CN(C)Cc2cccnc2)[C@@H](C)CN([C@@H](C)CO)S3(=O)=O)c1	1	4	119*	105*	106*	?	60*
COC(=O)c1cccc(COC(=O)c2cc(=O)[nH]c3ccccc23)c1	nt	0	nt	nt	nt	nt	nt
C[C@H](O)C#Cc1ccc2c(c1)O[C@@H](CN(C)Cc1ccncc1)[C@H](C)CN([C@@H](C)CO)S2(=O)=O	-1	0	110*	98*	73	32	50*
C[C@@H]1CCCCO[C@H](CN(C)Cc2ccc3c(c2)OCO3)[C@H](C)CN([C@H](C)CO)C(=O)c2cc(NC(=O)Nc3cccc4ccccc34)ccc2O1	-3	nt	136*	107*	118*	?	94*
CCN1[C@@H]2c3ccc(-c4cccc(F)c4)c(=O)n3C[C@@H]2[C@@H](CO)[C@@H]1C(=O)N[C@@H](C)c1ccccc1	2	nt	102*	25	30	1	25*
COc1ccc(NC(=O)Nc2ccc3c(c2)C(=O)N([C@H](C)CO)C[C@H](C)[C@@H](CN(C)Cc2ccc(C(F)(F)F)cc2)OCCCC[C@H](C)O3)cc1	0	nt	72	nt	nt	nt	nt
C[C@H](CO)N1C[C@H](C)[C@H](CN(C)Cc2ccncc2)Oc2cc(C#CCN(C)C)ccc2S1(=O)=O	6	0	93	nt	nt	nt	nt
C[C@@H]1CN([C@H](C)CO)C(=O)c2cc(NC(=O)Nc3ccc4c(c3)OCO4)ccc2O[C@@H](C)CCCCO[C@@H]1CN(C)S(=O)(=O)c1cccs1	-2	0	64	nt	nt	nt	nt
COC(=O)c1cc(NC(=O)COc2ccc(C)cc2)cc(C(=O)OC)c1	nt	-1	nt	nt	nt	nt	nt
O=C(CSc1nnc(-c2cccc(Cl)c2)o1)Nc1ccccc1	nt	0	nt	nt	nt	nt	nt
Cc1nn(C(=O)Cn2ccc([N+](=O)[O-])n2)c(C)c1I	nt	0	nt	nt	nt	nt	nt
OC[C@@H]1[C@H](c2ccc(-c3cccc(F)c3)cc2)[C@H]2CN(Cc3cncnc3)CCCCN12	-1	nt	96*	73	70	20	102*
COc1cccc(-c2nnc(SCC(=O)Nc3cccc([N+](=O)[O-])c3)n2C)c1	nt	0	nt	nt	nt	nt	nt
C[C@H]1CN([C@@H](C)CO)C(=O)c2cc(NC(=O)Nc3ccc(C(F)(F)F)cc3)ccc2O[C@@H]1CN(C)S(=O)(=O)c1cccs1	0	0	90	nt	nt	nt	nt
CCS(=O)(=O)N1CCCCN2[C@H](CO)[C@@H](c3ccc(-c4ccccc4)cc3)[C@@H]2C1	-2	nt	63	nt	nt	nt	nt
COc1ccc(CN(C)C[C@@H]2OCCCC[C@@H](C)Oc3ccc(NC(=O)Nc4ccc(OC)cc4)cc3C(=O)N([C@@H](C)CO)C[C@H]2C)cc1	nt	0	83	nt	nt	nt	nt
COc1ccc(C#Cc2ccc([C@H]3[C@H](CO)N4CCCCN(C(=O)Nc5ccccc5)C[C@@H]34)cc2)cc1	-6	nt	72	nt	nt	nt	nt
COc1ccc(S(=O)(=O)N2CCCCN3[C@H](C2)[C@@H](c2ccc(C#CC(C)C)cc2)[C@@H]3CO)cc1	-1	nt	105*	102*	112*	22	97*
C[C@@H]1CCCCO[C@@H](CN(C)Cc2ccncc2)[C@@H](C)CN([C@H](C)CO)C(=O)c2cc(NC(=O)C3CCCCC3)ccc2O1	1	12	26	nt	nt	nt	nt
CC(C)C#Cc1ccc2c(c1)O[C@H](CN(C)Cc1ccncc1)[C@@H](C)CN([C@H](C)CO)S2(=O)=O	-3	-1	?	99*	101*	57*	103*
COc1ccc(C(=O)Nc2sc3c(c2C(=O)Nc2cccc(OC)c2)CCC3)cc1	nt	0	nt	nt	nt	nt	nt
COc1ccc(S(=O)(=O)N(C)C[C@@H]2OCCCC[C@@H](C)Oc3ccc(NS(=O)(=O)c4ccc(F)cc4)cc3C(=O)N([C@@H](C)CO)C[C@H]2C)cc1	-2	nt	101*	103*	65	-31	-6
O=C(Nc1cccc(C(F)(F)F)c1)Nc1cccc(S(=O)(=O)N2CCOCC2)c1	nt	0	nt	nt	nt	nt	nt
CN1c2ccc(C#Cc3cccnc3)cc2[C@H]2[C@H](CCN2S(=O)(=O)c2ccc(F)cc2)[C@H]1CO	0	nt	97*	102*	111*	37*	42*
SMILES	GASC1 inh	IDH1 mut inh	T cruzi growth-1	T cruzi growth-2	T cruzi growth-3	3T3 cytotox	3T3 cytotox 2
Cc1ccc(S(=O)(=O)N(C)C[C@H]2OCCCC[C@@H](C)Oc3ccc(NS(=O)(=O)c4ccccc4)cc3C(=O)N([C@@H](C)CO)C[C@@H]2C)cc1	-1	nt	?	105*	61	6	32*
COc1cc2c(cc1OC)CN(C(=O)CSc1ncnc3sc(C)c(C)c13)CC2	nt	0	nt	nt	nt	nt	nt
CC(C)C#Cc1ccc([C@H]2[C@H](C#N)N(C(=O)c3ccccn3)[C@H]2CO)cc1	4	nt	81	nt	nt	nt	nt
C[C@@H]1CCCCO[C@@H](CN(C)Cc2ccc3c(c2)OCO3)[C@@H](C)CN([C@@H](C)CO)C(=O)c2cc(NS(=O)(=O)c3ccc(Cl)cc3)ccc2O1	-1	2	93	nt	nt	nt	nt
C[C@H]1CN([C@@H](C)CO)S(=O)(=O)c2ccc(-c3ccncc3)cc2O[C@H]1CN(C)Cc1ccc(Oc2ccccc2)cc1	-1	0	124	nt	nt	nt	nt
O=C1C(=O)N(Cc2cccnc2)C(c2ccc(Br)cc2)C1C(=O)c1cccs1 (centres undefined)	nt	0	nt	nt	nt	nt	nt
COc1cc(O)c2c(=O)cc(-c3cc(OC)c(OC)c(O)c3OC)oc2c1	nt	0	nt	nt	nt	nt	nt
O=C(Nc1ccc(Cl)c(Cl)c1)C(Cc1ccccc1)N1C(=O)c2ccccc2C1=O (centres undefined)	nt	0	nt	nt	nt	nt	nt
Cc1ccccc1S(=O)(=O)N1[C@H](C#N)[C@H](c2ccc(-c3ccc(F)cc3)cc2)[C@H]1CO	-3	nt	101*	101*	91	?	31*
COc1cccc(NC(=O)N(C)C[C@H]2Oc3ncc(C#Cc4ccncc4)cc3C(=O)N([C@@H](C)CO)C[C@@H]2C)c1	0	2	nt	nt	nt	nt	nt
C[C@@H]1CCCCO[C@@H](CN(C)Cc2ccc(Cl)c(Cl)c2)[C@H](C)CN([C@@H](C)CO)C(=O)c2cc(N(C)C)ccc2O1	16	-2	nt	nt	nt	nt	nt
CSc1ccccc1NC(=O)C(C)n1nc([N+](=O)[O-])c(Br)c1C (centres undefined)	nt	1	nt	nt	nt	nt	nt
C[C@H](CO)N1C[C@H](C)[C@@H](CN(C)C(=O)C2CC2)Oc2cc(C#CCN(C)C)ccc2S1(=O)=O	1	nt	100*	107*	92	14	15

Assay outcomes as filed in PubChem BioAssay.
